Results as given in ChEMBL document CHEMBL1795208 (J Med Chem, 2011).

What was measured:
Format in all cases: functional, cell-based
SK-BR-3 = assay: Antiproliferative activity against human SKBR3 cells expressing HER2 after 72 hrs by MTS/PMS assay; settings: SK-BR-3, 72 h
Procedure, shortened: (§1)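 Cells kept in Advanced DMEM/F12 (1:1) with non-essential amino acids, 2 mM L-glutamine, penicillin, streptomycin and 10% FBS at 37 °C, 5% CO2. Seeded at 2000/well, attached overnight. Compound added in DMSO across a concentration range (1% DMSO final) for 72 h. Viable cells read by MTS/PMS and normalized to 1% DMSO controls (100%). IC50 taken from separate triplicate experiments.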

[1] = Antiproliferative activity against human androgen-independent PC3MM2 cells after 72 hrs by MTS/PMS assay; settings: PC3MM2, 72 h; procedure, shortened: as §1
[2] = Antiproliferative activity against human androgen-dependent LNCaP-LN3 cells after 72 hrs by MTS/PMS assay; settings: LNCaP-LN3, 72 h; procedure, shortened: as §1
MCF7 = assay: Antiproliferative activity against human MCF7 cells expressing estrogen receptor after 72 hrs by MTS/PMS assay; settings: MCF7, 72 h; procedure, shortened: as §1

SMILES | IC50 (SK-BR-3) | IC50 [1] | IC50 [2] | IC50 (MCF7)
COc1cccc(-c2cc(C(=O)Nc3cc4ccc(O)c(OC)c4oc3=O)ccc2OC)c1 | > 100 µM | > 100 µM | 6.18 µM | 5.32 µM
COc1c(OCCCN(C)C)ccc2cc(NC(=O)c3cc4ccccc4[nH]3)c(=O)oc12 | 1.5 µM | 8.95 µM | 4.71 µM | 1.41 µM
COc1cccc(-c2cc(C(=O)Nc3cc4cc(OC)c(O[C@H]5OCC[C@@H](O)[C@H]5O)c(C)c4oc3=O)ccc2OC)c1 | 12.5 µM | 25.4 µM | 14.9 µM | 64.5 µM
COc1cccc(-c2cc(C(=O)Nc3cc4ccc(OCCCN(C)C)c(OC)c4oc3=O)ccc2OC)c1 | 0.91 µM | 4.08 µM | 8.03 µM | 1.53 µM
COc1cccc(-c2cc(C(=O)Nc3cc4ccc(OC5CN(C(C)=O)C[C@@H](O)[C@H]5O)c(C)c4oc3=O)ccc2OC)c1 (stereo partly drawn) | 10.8 µM | 2.22 µM | 0.71 µM | 9.18 µM
COc1cccc(-c2cc(C(=O)Nc3cc4ccc(O[C@H]5OCC[C@H]5O)c(C)c4oc3=O)ccc2OC)c1 | > 100 µM | – | 5.34 µM | > 100 µM
COc1cccc(-c2cc(C(=O)Nc3cc4ccc(OC(N)=O)c(OC)c4oc3=O)ccc2OC)c1 | 76.8 µM | > 100 µM | 4.83 µM | 5.56 µM
COc1cccc(-c2cc(C(=O)Nc3cc4ccc(OS(C)(=O)=O)c(C)c4oc3=O)ccc2OC)c1 | 7.33 µM | > 100 µM | 20 µM | 8.85 µM
COc1cccc(-c2cc(C(=O)Nc3cc4cc(OC)c(O[C@@H]5OC[C@@H](O)[C@H]5O)c(C)c4oc3=O)ccc2OC)c1 | 9.45 µM | 9.56 µM | 4.72 µM | 3.37 µM
COc1cccc(-c2cc(C(=O)Nc3cc4ccc(OC(=O)N(C)C)c(C)c4oc3=O)ccc2OC)c1 | 39.9 µM | > 100 µM | 5.4 µM | 74.4 µM
CNC(=O)Oc1c(OC)cc2cc(NC(=O)c3ccc(OC)c(-c4cccc(OC)c4)c3)c(=O)oc2c1C | 1.53 µM | 3.13 µM | 4.77 µM | 7.78 µM
COc1cccc(-c2cc(C(=O)Nc3cc4cc(OC)c(O[C@@H]5OCC[C@@H](O)[C@H]5O)c(C)c4oc3=O)ccc2OC)c1 | 7.18 µM | 24 µM | 12.8 µM | 9.5 µM
COc1cccc(-c2cc(C(=O)Nc3cc4ccc(O[C@@H]5OCC[C@@H](O)[C@H]5O)c(OC)c4oc3=O)ccc2OC)c1 | 1.46 µM | 10.7 µM | 2.29 µM | 17.5 µM
COc1cccc(-c2cc(C(=O)Nc3cc4ccc(OC(=O)N(C)C)c(OC)c4oc3=O)ccc2OC)c1 | > 100 µM | 11.6 µM | 15.7 µM | > 100 µM
COc1cccc(-c2cc(C(=O)Nc3cc4ccc(OC5CCN(C)CC5)c(C)c4oc3=O)ccc2OC)c1 | 1.34 µM | 3.13 µM | 4.12 µM | 1.51 µM
COc1cccc(-c2cc(C(=O)Nc3cc4cc(OC)c(O[C@H]5C[C@H](O)CCO5)c(C)c4oc3=O)ccc2OC)c1 | > 100 µM | 1.24 µM | 1.49 µM | > 100 µM
COc1cccc(-c2cc(C(=O)Nc3cc4ccc(OC(N)=O)c(C)c4oc3=O)ccc2OC)c1 | 3.02 µM | 6.37 µM | 2.61 µM | 1.16 µM
COc1cccc(-c2cc(C(=O)Nc3cc4cc(OC)c(O[C@@H]5C[C@H](O)CCO5)c(C)c4oc3=O)ccc2OC)c1 | 1.37 µM | 2.35 µM | 3.27 µM | > 100 µM
CNC(=O)Oc1ccc2cc(NC(=O)c3ccc(OC)c(-c4cccc(OC)c4)c3)c(=O)oc2c1C | 2.4 µM | 5.22 µM | 3.75 µM | 1.72 µM
COc1cccc(-c2cc(C(=O)Nc3cc4ccc(OP(=O)(OC)OC)c(OC)c4oc3=O)ccc2OC)c1 | 18.1 µM | 11.5 µM | 6.58 µM | > 100 µM
COc1cccc(-c2cc(C(=O)Nc3cc4cc(OC)c(OS(C)(=O)=O)c(C)c4oc3=O)ccc2OC)c1 | > 100 µM | – | > 100 µM | > 100 µM
COc1cccc(-c2cc(C(=O)Nc3cc4cc(OC)c(OCCCN(C)C)c(C)c4oc3=O)ccc2OC)c1 | 0.49 µM | 5.4 µM | 4.71 µM | 0.7 µM
CNCCOc1ccc2cc(NC(=O)c3ccc(OC)c(-c4cccc(OC)c4)c3)c(=O)oc2c1OC | 3.6 µM | 9.12 µM | 15.2 µM | 4.32 µM
COc1c(OCCCN(C)C)ccc2cc(NC(=O)c3ccc(O)c(CC=C(C)C)c3)c(=O)oc12 | 0.77 µM | 9.24 µM | – | 3.26 µM
COc1cccc(-c2cc(C(=O)Nc3cc4ccc(OCCCN(C)C)c(C)c4oc3=O)ccc2OC)c1 | 0.6 µM | 12.8 µM | 37.5 µM | 0.5 µM

SMILES | IC50 (SK-BR-3) | IC50 [1] | IC50 [2] | IC50 (MCF7)
COc1cccc(-c2cc(C(=O)Nc3cc4ccc(OS(C)(=O)=O)c(OC)c4oc3=O)ccc2OC)c1 | > 100 µM | – | 0.87 µM | > 100 µM
COc1cccc(-c2cc(C(=O)Nc3cc4ccc(OCCN(C)C)c(OC)c4oc3=O)ccc2OC)c1 | 1.77 µM | 6.2 µM | 5.22 µM | 3.08 µM
COc1cccc(-c2cc(C(=O)Nc3cc4ccc(OS(=O)(=O)c5ccc(C)cc5)c(C)c4oc3=O)ccc2OC)c1 | > 100 µM | > 100 µM | 0.58 µM | > 100 µM
COc1cccc(-c2cc(C(=O)Nc3cc4cc(OC)c(O[C@@H]5O[C@H](CO)C[C@@H](O)[C@H]5O)c(C)c4oc3=O)ccc2OC)c1 | 9.45 µM | 5.9 µM | 4.66 µM | 3.37 µM
COc1cccc(-c2cc(C(=O)Nc3cc4ccc(O[C@H]5C[C@H](O)CCO5)c(OC)c4oc3=O)ccc2OC)c1 | 8.75 µM | – | 11.5 µM | 95.8 µM
COc1cccc(-c2cc(C(=O)Nc3cc4ccc(O[C@@H]5O[C@H](CO)C[C@@H](O)[C@H]5O)c(OC)c4oc3=O)ccc2OC)c1 | 11.8 µM | 17.9 µM | 6.78 µM | 14.3 µM
COc1cccc(-c2cc(C(=O)Nc3cc4cc(OC)c(OP(=O)(OC)OC)c(C)c4oc3=O)ccc2OC)c1 | 26.5 µM | 31.3 µM | 1.36 µM | 24.2 µM
COc1cccc(-c2cc(C(=O)Nc3cc4ccc(OC5OC(C)(C)[C@H](OC)[C@@H](O)[C@H]5O)c(OC)c4oc3=O)ccc2OC)c1 (stereo partly drawn) | 13.9 µM | 1.44 µM | 0.11 µM | 9 µM
CNCCOc1c(OC)cc2cc(NC(=O)c3ccc(OC)c(-c4cccc(OC)c4)c3)c(=O)oc2c1C | 3.15 µM | 11.8 µM | > 100 µM | 6.23 µM
COc1c(OC2CCN(C)CC2)ccc2cc(NC(=O)c3ccc(O)c(CC=C(C)C)c3)c(=O)oc12 | 0.92 µM | 3.53 µM | – | 1.54 µM
COc1cccc(-c2cc(C(=O)Nc3cc4ccc(O[C@@H]5C[C@H](O)CCO5)c(C)c4oc3=O)ccc2OC)c1 | 9.28 µM | – | 8.56 µM | 11.2 µM
COc1cccc(-c2cc(C(=O)Nc3cc4cc(OC)c(OC5OC(C)(C)[C@H](OC)[C@@H](O)[C@H]5O)c(C)c4oc3=O)ccc2OC)c1 (stereo partly drawn) | 58.8 µM | > 100 µM | 26.6 µM | > 100 µM
COc1cccc(-c2cc(C(=O)Nc3cc4ccc(OCC(O)CO)c(OC)c4oc3=O)ccc2OC)c1 (stereo not drawn) | > 50 µM | 1.66 µM | 0.96 µM | > 50 µM
COc1cccc(-c2cc(C(=O)Nc3cc4cc(OC)c(OC(=O)N(C)C)c(C)c4oc3=O)ccc2OC)c1 | 6.17 µM | 4.04 µM | 12.8 µM | 34.4 µM
COc1cccc(-c2cc(C(=O)Nc3cc4ccc(OS(=O)(=O)c5ccc(C)cc5)c(OC)c4oc3=O)ccc2OC)c1 | > 100 µM | – | 0.11 µM | > 100 µM
COc1cccc(-c2cc(C(=O)Nc3cc4ccc(O[C@H]5C[C@H](O)CCO5)c(C)c4oc3=O)ccc2OC)c1 | > 100 µM | > 100 µM | 3.11 µM | > 100 µM
COc1cccc(-c2cc(C(=O)Nc3cc4ccc(OC(C)=O)c(OC)c4oc3=O)ccc2OC)c1 | 20.5 µM | 19.3 µM | 14.6 µM | 8.62 µM
CNC(=O)Oc1ccc2cc(NC(=O)c3ccc(OC)c(-c4cccc(OC)c4)c3)c(=O)oc2c1OC | > 100 µM | 1.68 µM | 2.37 µM | 6.54 µM
COc1cccc(-c2cc(C(=O)Nc3cc4cc(OC)c(OC(N)=O)c(C)c4oc3=O)ccc2OC)c1 | 6.83 µM | 2.62 µM | 3.55 µM | 6.29 µM
COc1cccc(-c2cc(C(=O)Nc3cc4cc(OC)c(OC(C)=O)c(C)c4oc3=O)ccc2OC)c1 | 5.72 µM | 1.69 µM | 1.05 µM | 1.5 µM
Cc1c(OC2CCN(C)CC2)ccc2cc(NC(=O)c3cc4ccccc4[nH]3)c(=O)oc12 | 0.48 µM | 11.4 µM | 11.8 µM | 0.57 µM
COc1cccc(-c2cc(C(=O)Nc3cc4ccc(OP(=O)(OC)OC)c(C)c4oc3=O)ccc2OC)c1 | > 100 µM | > 100 µM | 3.65 µM | > 100 µM
COc1cccc(-c2cc(C(=O)Nc3cc4cc(OC)c(OCCN(C)C)c(C)c4oc3=O)ccc2OC)c1 | 1.42 µM | 4.87 µM | 6.28 µM | 1.29 µM
COc1cccc(-c2cc(C(=O)Nc3cc4ccc(O)c(C)c4oc3=O)ccc2OC)c1 | 8.88 µM | 5.36 µM | 3.21 µM | 6.93 µM
